In the library only some 2.9% were active in any assay of this set; here they are far more common.
T cruzi repl: blocks replication of Trypanosoma cruzi; T. cruzi beta-gal in NIH3T3, luminescence, 90 h; inhibition, % (test concentration not listed); hit rate 1.4% among 300,000;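 active = mean inhibition across valid replicates above about 55%, limit read from the data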;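 note: signal also drops with host cell toxicity which is not excluded here; higher percent means less beta-gal luminescence so fewer parasites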
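Assay system: NIH/3T3 fibroblasts plus reporter T. cruzi. Amount: NIH/3T3 cells, 5,000 per well. Buffer or medium: DMEM, 2% fetal bovine serum. Doses: compound pinned at 50 nL/well, DMSO. Schedule: ≥90 h infection period, 3 h prior cell attachment. Signal: luminescent β-galactosidase signal after 60 min lysis. Read-out: parasite load inhibition, %.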
hiPSC survival: hiPSC single-cell survival enhancement; survival enhancement, % at 20 µM; ATPlite luminescence; 100% = ROCK inhibitor wells, 0% = DMSO; hit rate 0.044% among 360,000; AID 602274; in the data active = survival enhancement above about 18%;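 note: cells exposed to compounds for 16 hours before the ATP read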
PG9 binder: small molecules binding HIV-1 gp120 antibody PG9. hit rate 0.43% among 360,000. inhibition, % at 6.7 µM. TR-FRET gp120-PG9 antibody binding. AID 624416; in the data active = inhibition above about 8.5%
NR1D1 modulator: modulators of human Rev-erb alpha DNA binding; activity, % at 10 µM; P20393; hit rate 0.79% among 370,000; Rev-erbα–FITC-DNA binding, fluorescence polarization, 90 min;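 active = activity above about 14%, limit read from the data; passing the limit was not always enough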
Target sequence (P20393 whole entry, looked up): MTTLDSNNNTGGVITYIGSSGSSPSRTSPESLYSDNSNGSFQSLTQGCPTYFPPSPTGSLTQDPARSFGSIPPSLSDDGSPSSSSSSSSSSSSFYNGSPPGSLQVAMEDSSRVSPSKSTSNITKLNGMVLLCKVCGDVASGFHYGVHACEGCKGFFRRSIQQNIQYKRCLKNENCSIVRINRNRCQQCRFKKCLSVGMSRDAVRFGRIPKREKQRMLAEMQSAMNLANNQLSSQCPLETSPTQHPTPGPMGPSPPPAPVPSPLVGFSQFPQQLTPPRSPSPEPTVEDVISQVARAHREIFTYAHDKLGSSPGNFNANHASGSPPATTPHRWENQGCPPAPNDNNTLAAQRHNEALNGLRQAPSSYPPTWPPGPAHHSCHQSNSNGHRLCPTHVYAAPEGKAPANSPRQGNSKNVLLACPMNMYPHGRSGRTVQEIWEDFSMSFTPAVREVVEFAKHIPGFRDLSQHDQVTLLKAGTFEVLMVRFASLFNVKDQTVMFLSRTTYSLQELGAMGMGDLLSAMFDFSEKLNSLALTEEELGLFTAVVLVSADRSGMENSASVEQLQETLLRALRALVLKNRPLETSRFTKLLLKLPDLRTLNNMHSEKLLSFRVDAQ
H9c2 TAG inh: triacylglycerol accumulation inhibition | hit rate 0.66% among 230,000 | AID 651582 | inhibition, % at 12.5 µM | H9c2 cells, Nile Red lipid (TAG) fluorescence; cells loaded with 200 µM oleic acid;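 active = pattern-corrected inhibition of lipid staining of at least 50% with the nuclear-stain viability signal not falling by more than 50%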
MIN6 prolif: MIN6 beta-cell proliferation induction. MIN6 cells proliferation, ATPlite luminescence, 48 h; cells starved in 0.2% serum; 100% = growth in 10% serum. AID 2380. hit rate 0.29% among 330,000. proliferation, % at 10 µM;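 active = compounds whose signal lies at least 3.5 SD above the mean of all wells on their plate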
Rev-erbA confirm: confirmation of modulators of human Rev-erb alpha DNA binding | shares compounds with NR1D1 modulator | Rev-erb alpha FITC-DNA binding, fluorescence polarization, 90 min | activation, % at 25 µM | hit rate 61% among 3,000;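 active = activation at or above a set limit, or at least 3 SD above the negative control mean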
RORg DNA counter: RORgamma DNA-binding activity, dose-response counter-screen; AID 1259320; IC50, µM; purified RORgamma protein-FITC-DNA binding, fluorescence polarization; shares compounds with NR1D1 modulator; hit rate 8% among 910;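 active = Compounds whose fitted half-maximal concentration for disrupting protein-DNA binding is below 10 micromolar; the record names Rev-erb in its text, so the target is in doubt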
Numbers stand for hits; 0 = inactive; - = no result shown.

SMILES	T cruzi repl	hiPSC survival	PG9 binder	NR1D1 modulator	H9c2 TAG inh	MIN6 prolif	Rev-erbA confirm	others
Cc1cc(NC(=O)c2ccc(S(=O)(=O)N3CCCC3)cc2)nc2c1c(=O)oc1ccccc12	0	0	0	36	0	-	0
CCN1C(=O)CSc2ccc(C(=O)NCc3ccco3)cc21	0	0	0	0	-	0	-
O=C(O)CSc1c2ccccc2cc2ccccc12	0	0	0	41	-	0	38	RORg DNA counter=0
CC(=O)Nc1ccc(S(=O)(=O)Nc2ccn(Cc3ccccc3Cl)n2)cc1	0	0	0	15	0	0	0
N#Cc1nnn2c1nc(N)c1c(Cl)cccc12	-	0	0	37	-	-	15
CCCC(=O)OCC(=O)Nc1ccccc1C#N	0	0	0	0	0	0	-
CCN(Cc1ccncc1)C(=O)c1cc(COc2ccc(F)cc2F)on1	0	0	0	0	-	0	-
COc1cc2nc(-c3ccccc3)nc(N3CCCC3)c2cc1OC	-	-	0	42	-	-	25
Cc1c(NC(=O)CN2C(=O)c3ccc([N+](=O)[O-])cc3C2=O)c(=O)n(-c2ccccc2)n1C	0	0	0	0	0	0	-
NS(=O)(=O)c1ccc(NC(=O)c2cc(-c3cc(Cl)ccc3O)n[nH]2)cc1	0	0	0	0	-	0	-
OC(CN1CCN(C(c2ccccc2)c2ccccc2)CC1)c1ccccc1 (stereo unspecified)	0	0	-	-	-	0	-
COc1cccc(Cn2cccc(NC(=O)Nc3cccc(C#N)c3)c2=O)c1	0	-	0	0	-	0	-
COc1ccc(N(C)S(=O)(=O)c2cccc(C(=O)NC3CCCC3)c2)cc1	0	0	0	0	0	0	-
COc1ccccc1C(=O)Nc1ccc(Oc2ncnc3sc(-c4ccccc4)cc23)cc1	0	0	0	46	0	0	21
Cc1cc(C(=O)CCl)c(C)n1-c1cccc([N+](=O)[O-])c1	-	0	0	0	0	0	-
CCOC(=O)CSc1nc(-c2ccc3c(c2)OCO3)ccc1C#N	0	0	0	20	0	0	17
Cc1cccc(C(=O)N2c3ccccc3C(=O)OC2c2ccc3c(c2)OCO3)c1 (stereo unspecified)	0	0	0	0	0	0	-
O=S(=O)(c1ccc(Cl)cc1)N1CCN(c2nc(-c3cccs3)nc3ccccc23)CC1	0	0	0	29	-	-	0
CSc1cccc(NC(=O)C2CCCN(S(=O)(=O)c3cnc[nH]3)C2)c1 (stereo unspecified)	-	0	0	0	0	-	-
COc1cccc(C(=O)Nc2ccc3c(c2)OCO3)c1OC	0	0	0	0	-	0	-
CNc1nc2c(-c3ccc(Cl)cc3)nnn2c2ccccc12	0	0	0	18	-	0	0
CCOC(=O)c1cnc2c(C)cccc2c1NCCc1ccc(OC)c(OC)c1	0	0	0	0	0	0	-
CCc1nnc(NC(=O)C2CCN(c3ncnc4sc(C)c(C)c34)CC2)s1	-	0	0	35	0	0	0
O=C(CSc1nnnn1-c1ccccc1)Nc1nsc(-c2ccc(Cl)cc2)n1	0	0	0	26	0	0	43
CC(C)(C)c1nnc(SCC(=O)Nc2ccc(N3CCCCC3)cc2)n1N	-	0	0	0	0	0	-
SMILES	T cruzi repl	hiPSC survival	PG9 binder	NR1D1 modulator	H9c2 TAG inh	MIN6 prolif	Rev-erbA confirm	others
Cc1ccc(C(=O)Nc2nnc(-c3ccc(C(C)(C)C)cc3)s2)cc1	0	0	0	26	0	0	0
C=CCNc1cccc2c1S(=O)(=O)N[C@H](Cc1ccccc1)CO2	-	-	0	0	-	-	-
c1ccc(Oc2nnc(-c3cccs3)c3ccccc23)cc1	0	0	0	26	0	0	0
O=C(c1ccc(OC2CCN(Cc3ccccc3O)CC2)cc1)N1CCCCC1	0	0	0	36	0	0	0
N#Cc1cccc(NC(=O)CCNS(=O)(=O)c2ccc3[nH]c(=O)oc3c2)c1	0	0	-	-	-	0	-
CCN1CCN(S(=O)(=O)c2ccc(Cl)c(C(=O)Nc3ccc(OC(F)F)cc3)c2)CC1	0	0	0	0	0	0	-
COc1ccc(CC(=O)Nc2cc(C)c3c(=O)oc4ccccc4c3n2)cc1	0	0	0	41	0	0	32	RORg DNA counter=0
CCCCCCNC(=O)OC12CN(C(=O)OC(C)C)N(C(=O)OC(C)C)CC1(O)CN(S(=O)(=O)c1ccc(C)cc1)C2 (stereo unspecified)	-	0	0	15	0	-	0
CCCn1c(NC(=O)c2ccc(F)cc2)nc2ccccc21	84	0	0	26	0	0	0
COc1cc(C(C)=O)ccc1OCc1nnc(-c2ccccc2Br)o1	0	0	0	0	-	0	-
S=c1[nH]nc(CN2CCCC2)n1Cc1ccccc1	0	0	0	0	0	0	-
CCOc1ccc(C(=O)Nc2cc(C)c3c(=O)oc4ccccc4c3n2)cc1	0	0	0	55	0	0	18
Cc1nonc1NC(=O)CSc1nc2cc(Cl)ccc2c2c1CCCC2	0	0	-	173	-	0	132
O=C(CCCCCNc1nc(=S)[nH]c2ccccc12)NCc1ccccc1Cl	0	-	0	49	-	0	0
CCOc1ccc(CN(C)CC(=O)Nc2cc(C)c(C)cc2[N+](=O)[O-])cc1	0	0	0	0	0	0	-
COc1cccc2cc(C(=O)NCc3ccc(Cl)cc3)c(=O)oc12	0	0	0	21	-	0	0
CC(C)c1nc(SCC(=O)Nc2nc3c(s2)CCCC3)c2ccccc2n1	0	0	0	0	-	0	-
S=c1[nH]c(-c2ccc(Br)cc2)cn1CCc1ccccc1	0	0	0	17	0	0	28
CSc1nc(-c2ccc(Cl)cc2)c(C#N)c(=O)n1C	0	0	0	0	0	0	-
O=C(NCc1ccc(F)cc1)C1CCCN(c2nc3ccccc3o2)C1 (stereo unspecified)	-	-	-	0	-	-	-
Cc1cccc(C)c1NC(=O)COC(=O)COc1ccc2c(C)cc(=O)oc2c1	0	0	0	0	-	0	-
COc1ccccc1N=C1NC(=O)/C(=C/c2ccc(N(C)C)cc2)S1	0	0	0	25	0	0	0
CCOC(=O)N1CCN(C(=O)C2CCCN(S(=O)(=O)c3ccc(C)cc3)C2)CC1 (stereo unspecified)	0	0	-	0	-	0	-
Cc1ccccc1NC(=O)CN1C(=O)NC2(CCc3ccccc32)C1=O (stereo unspecified)	-	0	0	0	0	0	-
OC1CCCN(Cc2ccc3ccc4cccc5ccc2c3c45)C1 (stereo unspecified)	0	0	0	0	-	0	-
CN(C)CCCN(C(=O)c1ccc(S(=O)(=O)N(C)C2CCCCC2)cc1)c1nc2ccc(F)cc2s1	0	0	0	0	0	0	-

High-throughput results: PubChem, several laboratories
